# Laboratory results from ChEMBL document CHEMBL3632550, “Saponarin activates AMPK in a calcium-dependent manner and suppresses gluconeogenesis and increases glucose uptake via phosphorylation of CRTC2 and HDAC5” (Bioorg Med Chem Lett, 2015).
# The source made the active and inactive calls. No cut-off for these calls is given here.
# Biological target: AMP-activated protein kinase, AMPK (Homo sapiens) (UniProt P54646+O43741+P54619+Q9UGJ0+Q9Y478+Q13131+Q9UGI9)
# Assay: Activation of AMPK in human HepG2 cells assessed as reduction of gluconeogenesis at 1 mM after 24 hrs by enzymatic colorimetric assay
# Format: cell-based
# Summary of the method: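 HepG2 cells seeded in DMEM with 10% FBS, switched next day to FBS-free medium and treated 24 h. Medium then replaced by glucose-free, phenol red-free DMEM with 20 mM sodium lactate and 2 mM sodium pyruvate. After 6 h, glucose released into the medium was measured by enzymatic colorimetric assay and normalized to total cell protein. Mean ± SEM; one-way ANOVA with Tukey test.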
compound,measurement,value
CN(C)C(=N)NC(=N)N,Activity,Active
